ChEMBL document CHEMBL1629465, “Efficient synthesis of novel 1,2,4-triazole fused acyclic and 21-28 membered macrocyclic and/or lariat macrocyclic oxaazathia crown compounds with potential antimicrobial activity” (2010)

test system: Escherichia coli; assay: Antimicrobial activity against Escherichia coli RCMB 103001 at 5 mg/ml by agar diffusion technique; format: functional; details: read-out: DIZ
Procedure, shortened: (§1)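 Agar well diffusion. Test compounds and reference standard drugs were diluted to 5.0, 2.5 and 1.0 mg/mL and applied to 0.6 cm wells. Inhibition zone beyond the control was scored as 0 (no inhibition), + (0.1–0.5 cm), ++ (0.6–1.0 cm) or +++ (1.0–1.5 cm).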

| SMILES | zone of inhibition at 5000 µg/mL [mm] |
| --- | --- |
| S=c1[nH]nc(-c2cccnc2)n1/N=C\c1ccccc1OCCCCOc1ccccc1/C=N\n1c(-c2cccnc2)n[nH]c1=S | 0 |
| S=c1[nH]nc(-c2cccnc2)n1/N=C\c1ccccc1OCCOCCOc1ccccc1/C=N\n1c(-c2cccnc2)n[nH]c1=S | 0 |

test system: Candida albicans; assay: Antimicrobial activity against Candida albicans RCMB 005003 at 2.5 mg/ml by agar diffusion technique; format: functional; details: read-out: DIZ; procedure, shortened: as §1

| SMILES | zone of inhibition at 2500 µg/mL [mm] |
| --- | --- |
| S=c1[nH]nc(-c2cccnc2)n1/N=C\c1ccccc1OCCCCOc1ccccc1/C=N\n1c(-c2cccnc2)n[nH]c1=S | 0 |
| S=c1[nH]nc(-c2cccnc2)n1/N=C\c1ccccc1OCCOCCOc1ccccc1/C=N\n1c(-c2cccnc2)n[nH]c1=S | 0 |

test system: Syncephalastrum racemosum; assay: Antimicrobial activity against Syncephalastrum racemosum RCMB 016001 at 5 mg/ml by agar diffusion technique; format: functional; details: read-out: DIZ; procedure, shortened: as §1

| SMILES | zone of inhibition at 5000 µg/mL [mm] |
| --- | --- |
| S=c1[nH]nc(-c2cccnc2)n1/N=C\c1ccccc1OCCCCOc1ccccc1/C=N\n1c(-c2cccnc2)n[nH]c1=S | 1 |
| S=c1[nH]nc(-c2cccnc2)n1/N=C\c1ccccc1OCCOCCOc1ccccc1/C=N\n1c(-c2cccnc2)n[nH]c1=S | 1 |

test system: Penicillium italicum; assay: Antimicrobial activity against Penicillium italicum RCMB 001018 at 1 mg/ml by agar diffusion technique; format: functional; details: read-out: DIZ; procedure, shortened: as §1

| SMILES | zone of inhibition at 1000 µg/mL [mm] |
| --- | --- |
| S=c1[nH]nc(-c2cccnc2)n1/N=C\c1ccccc1OCCCCOc1ccccc1/C=N\n1c(-c2cccnc2)n[nH]c1=S | 1 |
| S=c1[nH]nc(-c2cccnc2)n1/N=C\c1ccccc1OCCOCCOc1ccccc1/C=N\n1c(-c2cccnc2)n[nH]c1=S | 1 |

test system: Escherichia coli; assay: Antimicrobial activity against Escherichia coli RCMB 103001 at 1 mg/ml by agar diffusion technique; format: functional; details: read-out: DIZ; procedure, shortened: as §1

| SMILES | zone of inhibition at 1000 µg/mL [mm] |
| --- | --- |
| S=c1[nH]nc(-c2cccnc2)n1/N=C\c1ccccc1OCCCCOc1ccccc1/C=N\n1c(-c2cccnc2)n[nH]c1=S | 0 |
| S=c1[nH]nc(-c2cccnc2)n1/N=C\c1ccccc1OCCOCCOc1ccccc1/C=N\n1c(-c2cccnc2)n[nH]c1=S | 0 |

test system: Pseudomonas aeruginosa; assay: Antimicrobial activity against Pseudomonas aeruginosa RCMB 102002 at 5 mg/ml by agar diffusion technique; format: functional; details: read-out: DIZ; procedure, shortened: as §1

| SMILES | zone of inhibition at 5000 µg/mL [mm] |
| --- | --- |
| S=c1[nH]nc(-c2cccnc2)n1/N=C\c1ccccc1OCCCCOc1ccccc1/C=N\n1c(-c2cccnc2)n[nH]c1=S | 1 |
| S=c1[nH]nc(-c2cccnc2)n1/N=C\c1ccccc1OCCOCCOc1ccccc1/C=N\n1c(-c2cccnc2)n[nH]c1=S | 0 |

test system: Syncephalastrum racemosum; assay: Antimicrobial activity against Syncephalastrum racemosum RCMB 016001 at 1 mg/ml by agar diffusion technique; format: functional; details: read-out: DIZ; procedure, shortened: as §1

| SMILES | zone of inhibition at 1000 µg/mL [mm] |
| --- | --- |
| S=c1[nH]nc(-c2cccnc2)n1/N=C\c1ccccc1OCCCCOc1ccccc1/C=N\n1c(-c2cccnc2)n[nH]c1=S | 0 |
| S=c1[nH]nc(-c2cccnc2)n1/N=C\c1ccccc1OCCOCCOc1ccccc1/C=N\n1c(-c2cccnc2)n[nH]c1=S | 0 |

test system: Staphylococcus aureus; assay: Antimicrobial activity against Staphylococcus aureus RCMB 106001 at 1 mg/ml by agar diffusion technique; format: functional; details: read-out: DIZ; procedure, shortened: as §1

| SMILES | zone of inhibition at 1000 µg/mL [mm] |
| --- | --- |
| S=c1[nH]nc(-c2cccnc2)n1/N=C\c1ccccc1OCCCCOc1ccccc1/C=N\n1c(-c2cccnc2)n[nH]c1=S | 0 |
| S=c1[nH]nc(-c2cccnc2)n1/N=C\c1ccccc1OCCOCCOc1ccccc1/C=N\n1c(-c2cccnc2)n[nH]c1=S | 0 |

test system: Aspergillus fumigatus; assay: Antimicrobial activity against Aspergillus fumigatus RCMB 002008 at 5 mg/ml by agar diffusion technique; format: functional; details: read-out: DIZ; procedure, shortened: as §1

| SMILES | zone of inhibition at 5000 µg/mL [mm] |
| --- | --- |
| S=c1[nH]nc(-c2cccnc2)n1/N=C\c1ccccc1OCCCCOc1ccccc1/C=N\n1c(-c2cccnc2)n[nH]c1=S | 0 |
| S=c1[nH]nc(-c2cccnc2)n1/N=C\c1ccccc1OCCOCCOc1ccccc1/C=N\n1c(-c2cccnc2)n[nH]c1=S | 1 |

test system: Staphylococcus aureus; assay: Antimicrobial activity against Staphylococcus aureus RCMB 106001 at 2.5 mg/ml by agar diffusion technique; format: functional; details: read-out: DIZ; procedure, shortened: as §1

| SMILES | zone of inhibition at 2500 µg/mL [mm] |
| --- | --- |
| S=c1[nH]nc(-c2cccnc2)n1/N=C\c1ccccc1OCCCCOc1ccccc1/C=N\n1c(-c2cccnc2)n[nH]c1=S | 0 |
| S=c1[nH]nc(-c2cccnc2)n1/N=C\c1ccccc1OCCOCCOc1ccccc1/C=N\n1c(-c2cccnc2)n[nH]c1=S | 0 |

test system: Syncephalastrum racemosum; assay: Antimicrobial activity against Syncephalastrum racemosum RCMB 016001 at 2.5 mg/ml by agar diffusion technique; format: functional; details: read-out: DIZ; procedure, shortened: as §1

| SMILES | zone of inhibition at 2500 µg/mL [mm] |
| --- | --- |
| S=c1[nH]nc(-c2cccnc2)n1/N=C\c1ccccc1OCCCCOc1ccccc1/C=N\n1c(-c2cccnc2)n[nH]c1=S | 1 |
| S=c1[nH]nc(-c2cccnc2)n1/N=C\c1ccccc1OCCOCCOc1ccccc1/C=N\n1c(-c2cccnc2)n[nH]c1=S | 0 |

test system: Aspergillus fumigatus; assay: Antimicrobial activity against Aspergillus fumigatus RCMB 002008 at 2.5 mg/ml by agar diffusion technique; format: functional; details: read-out: DIZ; procedure, shortened: as §1

| SMILES | zone of inhibition at 2500 µg/mL [mm] |
| --- | --- |
| S=c1[nH]nc(-c2cccnc2)n1/N=C\c1ccccc1OCCCCOc1ccccc1/C=N\n1c(-c2cccnc2)n[nH]c1=S | 0 |
| S=c1[nH]nc(-c2cccnc2)n1/N=C\c1ccccc1OCCOCCOc1ccccc1/C=N\n1c(-c2cccnc2)n[nH]c1=S | 1 |

test system: Pseudomonas aeruginosa; assay: Antimicrobial activity against Pseudomonas aeruginosa RCMB 102002 at 1 mg/ml by agar diffusion technique; format: functional; details: read-out: DIZ; procedure, shortened: as §1

| SMILES | zone of inhibition at 1000 µg/mL [mm] |
| --- | --- |
| S=c1[nH]nc(-c2cccnc2)n1/N=C\c1ccccc1OCCCCOc1ccccc1/C=N\n1c(-c2cccnc2)n[nH]c1=S | 0 |
| S=c1[nH]nc(-c2cccnc2)n1/N=C\c1ccccc1OCCOCCOc1ccccc1/C=N\n1c(-c2cccnc2)n[nH]c1=S | 0 |

test system: Pseudomonas aeruginosa; assay: Antimicrobial activity against Pseudomonas aeruginosa RCMB 102002 at 2.5 mg/ml by agar diffusion technique; format: functional; details: read-out: DIZ; procedure, shortened: as §1

| SMILES | zone of inhibition at 2500 µg/mL [mm] |
| --- | --- |
| S=c1[nH]nc(-c2cccnc2)n1/N=C\c1ccccc1OCCCCOc1ccccc1/C=N\n1c(-c2cccnc2)n[nH]c1=S | 1 |
| S=c1[nH]nc(-c2cccnc2)n1/N=C\c1ccccc1OCCOCCOc1ccccc1/C=N\n1c(-c2cccnc2)n[nH]c1=S | 0 |

test system: Bacillus subtilis; assay: Antimicrobial activity against Bacillus subtilis RCMB 101001 at 1 mg/ml by agar diffusion technique; format: functional; details: read-out: DIZ; procedure, shortened: as §1

| SMILES | zone of inhibition at 1000 µg/mL [mm] |
| --- | --- |
| S=c1[nH]nc(-c2cccnc2)n1/N=C\c1ccccc1OCCCCOc1ccccc1/C=N\n1c(-c2cccnc2)n[nH]c1=S | 0 |
| S=c1[nH]nc(-c2cccnc2)n1/N=C\c1ccccc1OCCOCCOc1ccccc1/C=N\n1c(-c2cccnc2)n[nH]c1=S | 1 |

test system: Escherichia coli; assay: Antimicrobial activity against Escherichia coli RCMB 103001 at 2.5 mg/ml by agar diffusion technique; format: functional; details: read-out: DIZ; procedure, shortened: as §1

| SMILES | zone of inhibition at 2500 µg/mL [mm] |
| --- | --- |
| S=c1[nH]nc(-c2cccnc2)n1/N=C\c1ccccc1OCCCCOc1ccccc1/C=N\n1c(-c2cccnc2)n[nH]c1=S | 0 |
| S=c1[nH]nc(-c2cccnc2)n1/N=C\c1ccccc1OCCOCCOc1ccccc1/C=N\n1c(-c2cccnc2)n[nH]c1=S | 0 |

test system: Staphylococcus aureus; assay: Antimicrobial activity against Staphylococcus aureus RCMB 106001 at 5 mg/ml by agar diffusion technique; format: functional; details: read-out: DIZ; procedure, shortened: as §1

| SMILES | zone of inhibition at 5000 µg/mL [mm] |
| --- | --- |
| S=c1[nH]nc(-c2cccnc2)n1/N=C\c1ccccc1OCCCCOc1ccccc1/C=N\n1c(-c2cccnc2)n[nH]c1=S | 1 |
| S=c1[nH]nc(-c2cccnc2)n1/N=C\c1ccccc1OCCOCCOc1ccccc1/C=N\n1c(-c2cccnc2)n[nH]c1=S | 0 |

test system: Bacillus subtilis; assay: Antimicrobial activity against Bacillus subtilis RCMB 101001 at 5 mg/ml by agar diffusion technique; format: functional; details: read-out: DIZ; procedure, shortened: as §1

| SMILES | zone of inhibition at 5000 µg/mL [mm] |
| --- | --- |
| S=c1[nH]nc(-c2cccnc2)n1/N=C\c1ccccc1OCCCCOc1ccccc1/C=N\n1c(-c2cccnc2)n[nH]c1=S | 0 |
| S=c1[nH]nc(-c2cccnc2)n1/N=C\c1ccccc1OCCOCCOc1ccccc1/C=N\n1c(-c2cccnc2)n[nH]c1=S | 1 |

test system: Candida albicans; assay: Antimicrobial activity against Candida albicans RCMB 005003 at 1 mg/ml by agar diffusion technique; format: functional; details: read-out: DIZ; procedure, shortened: as §1

| SMILES | zone of inhibition at 1000 µg/mL [mm] |
| --- | --- |
| S=c1[nH]nc(-c2cccnc2)n1/N=C\c1ccccc1OCCCCOc1ccccc1/C=N\n1c(-c2cccnc2)n[nH]c1=S | 0 |
| S=c1[nH]nc(-c2cccnc2)n1/N=C\c1ccccc1OCCOCCOc1ccccc1/C=N\n1c(-c2cccnc2)n[nH]c1=S | 0 |

test system: Candida albicans; assay: Antimicrobial activity against Candida albicans RCMB 005003 at 5 mg/ml by agar diffusion technique; format: functional; details: read-out: DIZ; procedure, shortened: as §1

| SMILES | zone of inhibition at 5000 µg/mL [mm] |
| --- | --- |
| S=c1[nH]nc(-c2cccnc2)n1/N=C\c1ccccc1OCCCCOc1ccccc1/C=N\n1c(-c2cccnc2)n[nH]c1=S | 1 |
| S=c1[nH]nc(-c2cccnc2)n1/N=C\c1ccccc1OCCOCCOc1ccccc1/C=N\n1c(-c2cccnc2)n[nH]c1=S | 0 |

test system: Penicillium italicum; assay: Antimicrobial activity against Penicillium italicum RCMB 001018 at 2.5 mg/ml by agar diffusion technique; format: functional; details: read-out: DIZ; procedure, shortened: as §1

| SMILES | zone of inhibition at 2500 µg/mL [mm] |
| --- | --- |
| S=c1[nH]nc(-c2cccnc2)n1/N=C\c1ccccc1OCCCCOc1ccccc1/C=N\n1c(-c2cccnc2)n[nH]c1=S | 1 |
| S=c1[nH]nc(-c2cccnc2)n1/N=C\c1ccccc1OCCOCCOc1ccccc1/C=N\n1c(-c2cccnc2)n[nH]c1=S | 1 |

test system: Penicillium italicum; assay: Antimicrobial activity against Penicillium italicum RCMB 001018 at 5 mg/ml by agar diffusion technique; format: functional; details: read-out: DIZ; procedure, shortened: as §1

| SMILES | zone of inhibition at 5000 µg/mL [mm] |
| --- | --- |
| S=c1[nH]nc(-c2cccnc2)n1/N=C\c1ccccc1OCCCCOc1ccccc1/C=N\n1c(-c2cccnc2)n[nH]c1=S | 1 |
| S=c1[nH]nc(-c2cccnc2)n1/N=C\c1ccccc1OCCOCCOc1ccccc1/C=N\n1c(-c2cccnc2)n[nH]c1=S | 1 |

test system: Aspergillus fumigatus; assay: Antimicrobial activity against Aspergillus fumigatus RCMB 002008 at 1 mg/ml by agar diffusion technique; format: functional; details: read-out: DIZ; procedure, shortened: as §1

| SMILES | zone of inhibition at 1000 µg/mL [mm] |
| --- | --- |
| S=c1[nH]nc(-c2cccnc2)n1/N=C\c1ccccc1OCCCCOc1ccccc1/C=N\n1c(-c2cccnc2)n[nH]c1=S | 0 |
| S=c1[nH]nc(-c2cccnc2)n1/N=C\c1ccccc1OCCOCCOc1ccccc1/C=N\n1c(-c2cccnc2)n[nH]c1=S | 0 |

test system: Bacillus subtilis; assay: Antimicrobial activity against Bacillus subtilis RCMB 101001 at 2.5 mg/ml by agar diffusion technique; format: functional; details: read-out: DIZ; procedure, shortened: as §1

| SMILES | zone of inhibition at 2500 µg/mL [mm] |
| --- | --- |
| S=c1[nH]nc(-c2cccnc2)n1/N=C\c1ccccc1OCCCCOc1ccccc1/C=N\n1c(-c2cccnc2)n[nH]c1=S | 0 |
| S=c1[nH]nc(-c2cccnc2)n1/N=C\c1ccccc1OCCOCCOc1ccccc1/C=N\n1c(-c2cccnc2)n[nH]c1=S | 1 |
